# NadD inh = blocks S. aureus nicotinate mononucleotide adenylyltransferase; purified NadD enzyme, colorimetric absorbance read-out; inhibition, % at 20 µM; actives 0.78% (n = 360,000); in the data active means inhibition above about 26%
# rCAG RNA binder = molecules binding r(CAG) RNA repeats | r(CAG) RNA repeat, TO-PRO-1 dye displacement fluorescence | inhibition, % at 3 µM | actives 1.3% (n = 370,000);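 active means inhibition above the plate cutoff, the mean of all test compounds on that plate plus 3 SD, cut at about 35% in these data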;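 further: 0% = DMSO alone and 100% = 100 µM mitoxantrone as full dye displacement; higher means more dye released from RNA so lower well fluorescence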
# Scp1 inh = blocks human Scp-1 phosphatase activity; Q9GZU7; Recombinant Scp1, phosphopeptide, malachite green phosphate absorbance; inhibition, % at 20 µM; actives 0.88% (n = 340,000); AID 493091;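 active means inhibition above about 50% at 20 µM, limit read from the data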;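 further: plate controls were DMSO wells with enzyme for no effect and wells lacking enzyme for full effect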
# Target sequence (Q9GZU7 76-261 limits assumed): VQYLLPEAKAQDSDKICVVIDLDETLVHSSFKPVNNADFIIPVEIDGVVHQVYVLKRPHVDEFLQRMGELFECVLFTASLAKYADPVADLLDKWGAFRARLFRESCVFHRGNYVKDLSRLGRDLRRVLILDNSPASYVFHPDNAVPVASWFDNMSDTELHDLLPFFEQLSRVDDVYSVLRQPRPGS
#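 Incubation: 45 min enzyme reaction at room temperature / System: truncated SCP-1 phosphatase (76-261aa) / Reagent: Phospho 17-mer peptide substrate / Buffer or medium: Acidic Tris acetate buffer with magnesium and detergent / Signal: absorbance at 630 nm / Doses: one concentration, 20 µM, with 1.0% DMSO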
# STEP block = inhibitors of human striatal-enriched phosphatase STEP. AID 588621. actives 0.25% (n = 360,000). inhibition, % at 20 µM. recombinant STEP, OMFP fluorogenic substrate, fluorescence;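 active means inhibition at 20 µM, scaled per plate between control wells, above about 37%, limit read from the data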;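 further: 0% = DMSO with enzyme and substrate and 100% = substrate only without enzyme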
#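 System: STEP phosphatase, cell-free reaction; Buffer or medium: Bis-Tris pH 6.0 buffer with DTT, detergent; Incubation: 20 min at room temperature, dark; Measured by: fluorescence, 480/540 nm.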
# LMPTP block = blocks human LMPTP phosphatase; AID 651560; recombinant LMPTP-A, OMFP fluorogenic substrate, fluorescence intensity; actives 0.22% (n = 360,000); inhibition, % at 20 µM; P24666;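 active means compounds that cut the enzyme signal by at least half of the control window in the single-dose screen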;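 further: plate controls were DMSO wells with enzyme plus substrate for no effect and substrate without enzyme for full effect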
# Target sequence (P24666 whole entry, looked up): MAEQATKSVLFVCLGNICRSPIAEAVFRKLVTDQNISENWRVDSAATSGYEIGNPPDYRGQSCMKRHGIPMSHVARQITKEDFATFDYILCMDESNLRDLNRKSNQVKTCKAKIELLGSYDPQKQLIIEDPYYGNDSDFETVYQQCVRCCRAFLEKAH
#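 Test system – LMPTP-A phosphatase enzyme · Quantity – 0.625 nM LMPTP-A final · Reagent – OMFP substrate, 400 µM final · Dosing – one test concentration per compound, 20 µM, with 3% DMSO overall · Timing – 50 min enzyme reaction at room temperature, protected from light · Detection – fluorescence intensity · Controls – substrate-only low control, DMSO enzyme-plus-substrate high control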
# rCAG bind conf = r(CAG) RNA repeat binding, confirmation. shares compounds with rCAG RNA binder. AID 652065. inhibition, % at 3 µM. actives 70% (n = 4,300). TO-PRO-1 dye displacement fluorescence;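 active means inhibition above a per-plate cutoff, the mean inhibition of sample wells plus 3 SD, cut at about 35% in these data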;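 further: loss of TO-PRO-1 fluorescence as compound displaces dye from 1x1 AA loop RNA; 0% = DMSO only wells and 100% = 100 µM mitoxantrone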
# dCAG dye counter = counter-screen for rCAG RNA binders: DNA CAG dye complex inhibitors | shares compounds with rCAG RNA binder | actives 94% (n = 4,300) | d(CAG) DNA oligo TO-PRO-1 dye displacement, fluorescence | AID 652068 | inhibition, % at 3 µM;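 active means inhibition above its plate's cutoff, the mean test-well inhibition plus 3 SD, cut at about 4.8% in these data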;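 further: 0% = DNA dye mix with DMSO and 100% = 100 µM mitoxantrone; hits displace the dye from DNA and so lower well fluorescence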
# dCAG dye DR = counter-screen for rCAG binders: inhibitors of DNA CAG TO-PRO-1 complex; AID 686960; shares compounds with rCAG RNA binder; IC50, µM; actives 20% (n = 250); DNA CAG/GTC duplex TO-PRO-1 dye displacement fluorescence; in the data active means IC50 below about 10 µM
# Active calls of the source: *; x = no result shown. In the library only some 2.6% were active in any assay of this set; here they are far more common.
SMILES,NadD inh,rCAG RNA binder,Scp1 inh,STEP block,LMPTP block,rCAG bind conf,dCAG dye counter,others
Cc1cc(-n2c(C)cc(C(=O)CSc3[nH]c(=O)cc(C(F)(F)F)c3C#N)c2C)no1,11,42*,3,1,0,38*,9.1*,
O=S1(=O)c2ccc(Br)cc2OC[C@H](Cc2ccccc2)N1Cc1cn(Cc2ccc(Br)cc2)nn1,x,2,x,x,x,x,x,
CN(c1ccc(O)cc1)c1nc(O)c(C2=c3ccccc3=NC2=O)s1,6,49*,-5,1,5,18,9.2*,
CCOC(=O)c1ccc2c(c1)C1C=CCC1C(C(=O)OCC)N2 (centres undefined),13,47*,-5,1,1,35*,17*,
O=C1C[C@@H](O)[C@H](O)c2cccc(O)c21,x,5,x,x,x,x,x,
CCOC(=O)[C@@]12CCCC=C1N(CCc1ccc(Cl)cc1)C(=O)[C@H]2CC(=O)N1CCC(c2ccccc2)CC1,x,6,x,x,x,x,x,
CCCC(Oc1ccc(Br)cc1)c1nc2c3cc(OC)c(OC)cc3nc(=S)n2[nH]1 (centres undefined),12,4,-5,2,1,x,x,
COc1ccc(C(=O)c2sc(Nc3ccccc3)c(C(=O)Nc3ccc(OC)c(OC)c3)c2N)cc1,12,22,-10,3,2,x,x,
CC(C)N(C)CCOC(=O)c1ccccc1Cl,-6,-6,-4,-4,-3,x,x,
O=C(Nn1c(O)c(C=C2N=c3ccccc3=N2)sc1=S)c1cccc(Cl)c1,11,73*,5,-2,3,43*,15*,
Cc1ccc(-c2cc(C(=O)NN=Cc3ccc(N(C)C)cc3)[nH]n2)cc1C,x,15,x,x,x,x,x,
FC(F)(F)c1nnc(-c2ccccc2)nc1Sc1ccccc1,17,0,-12,4,3,x,x,
N#Cc1c(-c2ccccc2)cc(-c2ccccc2)nc1SCCC(=O)O,4,61*,-7,4,4,66*,28*,dCAG dye DR=>30
Cc1nc(SCC(=O)c2ccccc2)[nH]c(=O)c1Oc1ccc(Cl)cc1,4,41*,-13,4,1,35*,8.5*,
Nc1nc(=S)c2ncn([C@@H]3O[C@H](CO)[C@@H](O)[C@H]3O)c2[nH]1,-2,2,-9,2,-1,x,x,
O=C1NN(c2ccccc2)C(=O)/C1=C\c1coc2ccc(O)cc2c1=O,3,36*,13,1,4,8,4,
Cc1ccc(OCC(=O)Nc2sc3c(c2C#N)CC(C)(C)NC3(C)C)cc1,-5,-4,-5,3,0,x,x,
N#Cc1cccc(NC(=O)COC(=O)c2cc(S(=O)(=O)Nc3ccccc3Cl)ccc2O)c1,2,52*,-13,-4,2,45*,15*,
Cc1ccc2nc(-c3ccc(NS(=O)(=O)c4c(C)n(C)c(=O)n(C)c4=O)cc3)sc2c1,15,7,0,1,2,x,x,
COc1cccc(/C=C2\SC(=S)N(NS(=O)(=O)c3ccccc3)C2=O)c1OC,-4,74*,-17,0,-1,65*,28*,
O=C(Nc1cc(C(=O)Nc2ccccc2C(=O)O)cc(C(=O)Nc2ccccc2C(=O)O)c1)c1ccccc1,24,77*,4,18,0,86*,61*,
CCCCCCCCC[n+]1cccc2c3ccccc3ccc21,6,x,12,2,2,x,x,
COC(=O)[C@H](CC(C)C)N(Cc1cn(Cc2ccccc2)nn1)S(=O)(=O)c1ccc(F)cc1Br,x,3,x,x,x,x,x,
COc1ccc(S[C@]2(C(=O)N(C)C)CC(=O)N(C(=O)Nc3ccc(C)c(Cl)c3)[C@@H]2c2ccc(OC)cc2)cc1,x,9,x,x,x,x,x,

# Screening results as filed in PubChem BioAssay.
